From PubChem BioAssay
ARFGAP1 inhibitor = rat ARFGAP1 inhibition. Q62848. Arfgap1-stimulated ARF1 GTP hydrolysis, GDP FP detection. inhibition, % at 16.5 µM. 0.26% of 360,000 active. AID 651572;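 active = inhibition above a per-plate limit, mean inhibition of low control wells plus 3 SD, cut at about 25% in these data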;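 note: 0% = DMSO wells with enzyme and 100% = wells lacking Arfgap1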
Target sequence (Q62848 1-136 limits assumed): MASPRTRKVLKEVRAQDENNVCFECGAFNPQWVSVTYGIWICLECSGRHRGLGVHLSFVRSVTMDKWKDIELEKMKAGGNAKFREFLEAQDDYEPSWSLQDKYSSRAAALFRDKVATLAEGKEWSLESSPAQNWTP
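Repeats: one replicate per compound; assay system: rat Arfgap1 catalytic domain, aa 1-136; times: enzyme reaction 120 min at 25 °C after 20 min preincubation; detection: FP of antibody-bound GDP Alexa 633 tracer, ex 620/em 688 nm; benchmarks: high control wells lacking Arfgap1, low control full reaction with DMSO; reagent: human ARF1(Δ1-17)-GTP substrate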
ASAP1 GAP inh = blocks human ASAP1-stimulated Arf1 GTP hydrolysis; GDP FP detection; inhibition, % at 16.5 µM; 0.19% of 360,000 active; in the data active = inhibition above about 25%;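 note: 0% = vehicle with enzyme and substrate and 100% = no enzyme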
VIM-2 inhibitor = inhibitors of Pseudomonas aeruginosa VIM-2 metallo-beta-lactamase; purified VIM-2, nitrocefin hydrolysis, epi-absorbance fluorescence; inhibition, % at 5.6 µM; 0.89% of 290,000 active;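 active = inhibition above the mean of all tested compounds plus 3 SD, cutoff set per screening run, cut at about 7.5% in these data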;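 note: red hydrolysis product quenches plate fluorescence so inhibitors raise well fluorescence; 0% = enzyme with DMSO and 100% = DMSO without enzyme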
Calb FLC = affects C. albicans growth with fluconazole; growth inhibition, % (concentration not given with the values); AID 1979; C. albicans CaCi-2 + fluconazole, Alamar Blue growth, 48 h; 0.57% of 300,000 active;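 active = growth inhibition above about 58% in most replicates, limit read from the data, passing the limit was not always enough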;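 note: all wells also contain fluconazole at 8 µg/ml as a sub-toxic cotreatment; 0% = median of DMSO wells and 100% = median of geldanamycin control wells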
IMP-1 inh-1 = blocks Pseudomonas aeruginosa IMP-1 metallo-beta-lactamase. inhibition, % at 5.6 µM. purified IMP-1, nitrocefin hydrolysis, epi-absorbance fluorescence. 0.45% of 290,000 active;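 active = inhibition above the mean plus 3 SD of all compounds in the same screening run, cut at about 4.5% in these data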;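 note: 0% = IMP-1 with DMSO and 100% = DMSO wells lacking enzyme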
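Assay system: purified IMP-1; Quantity: IMP-1 0.2 nM before substrate addition; Medium: HEPES buffer pH 7.1 with ZnSO4 and Brij 35; Incubation: 15 min enzyme–compound preincubation, then 25 min nitrocefin reaction, 25 °C; Signal: fluorescence quenching readout, ex 480/em 530 nm; Controls: DMSO with and without IMP-1; Repeats: singlicate testing.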
PHOSPHO1 inh = PHOSPHO1 (human) inhibition. Q8TCT1. recombinant PHOSPHO1, absorbance phosphatase assay. inhibition, % at 13.3 µM. 1.1% of 290,000 active; in the data active = inhibition above about 60%
Target sequence (Q8TCT1 whole entry, looked up): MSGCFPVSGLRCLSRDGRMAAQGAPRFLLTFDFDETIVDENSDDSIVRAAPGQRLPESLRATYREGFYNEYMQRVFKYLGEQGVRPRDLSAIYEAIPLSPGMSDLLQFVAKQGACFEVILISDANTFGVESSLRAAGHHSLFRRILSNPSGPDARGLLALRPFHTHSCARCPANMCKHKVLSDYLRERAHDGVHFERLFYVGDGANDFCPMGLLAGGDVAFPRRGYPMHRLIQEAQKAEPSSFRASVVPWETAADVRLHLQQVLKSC
IMP-1 inh-2 = blocks IMP-1 metallo-beta-lactamase in VIM-2 selectivity screen. shares compounds with VIM-2 inhibitor. purified IMP-1, nitrocefin hydrolysis, epi-absorbance fluorescence. inhibition, % at 5.6 µM. 1,300 tested, under 10 active. AID 1856; call rule not given here;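 note: 0% = enzyme with vehicle and 100% = vehicle without enzyme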
VIM-2 FRET ctr = inhibits VIM-2 in FRET assay to exclude epi-absorbance artifacts; 23% of 1,300 active; purified VIM-2, CCF2 FRET substrate hydrolysis; shares compounds with VIM-2 inhibitor; inhibition, % at 5.6 µM;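 active = inhibition above the mean of all tested compounds plus 3 SD, cut at about 19% in these data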;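 note: 0% = VIM-2 plus DMSO and 100% = no enzyme wells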
TEM-1 inh = selectivity counter-screen for VIM-2 inhibitors: E. coli TEM-1 inhibitors | AID 1866 | 3% of 1,300 active | shares compounds with VIM-2 inhibitor | Purified TEM-1, nitrocefin hydrolysis, epi-absorbance fluorescence | inhibition, % at 5.6 µM;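 active = inhibition above that campaign's mean inhibition plus 3 SD, cut at about 0.46% in these data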;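 note: 0% = TEM-1 with DMSO and 100% = TEM-1 with 100 µM potassium clavulanate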
Target sequence (P62593 whole entry, looked up): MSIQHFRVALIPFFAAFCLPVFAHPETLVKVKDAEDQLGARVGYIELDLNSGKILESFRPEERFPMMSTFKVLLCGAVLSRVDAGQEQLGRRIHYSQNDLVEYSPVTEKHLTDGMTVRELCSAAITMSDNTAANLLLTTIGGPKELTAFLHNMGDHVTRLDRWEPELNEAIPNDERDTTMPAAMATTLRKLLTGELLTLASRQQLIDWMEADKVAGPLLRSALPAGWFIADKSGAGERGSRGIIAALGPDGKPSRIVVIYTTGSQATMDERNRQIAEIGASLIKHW
VIM-2 inh conf = confirmation of P. aeruginosa VIM-2 metallo-beta-lactamase inhibitors; inhibition, % at 5.6 µM; shares compounds with VIM-2 inhibitor; purified VIM-2, nitrocefin hydrolysis, epi-absorbance; AID 2187; 96% of 1,300 active;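 active = inhibition of the VIM-2 beta-lactamase enzyme above about 11% from the earlier first-round screen, limit read from the data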;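 note: 0% = VIM-2 with DMSO and 100% = buffer wells without enzyme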
Starred values were filed as active, the others as inactive; ? = inconclusive; / = no result given. In the library only some 2.6% were active in any assay of this set; here they are far more common.

SMILES	ARFGAP1 inhibitor	ASAP1 GAP inh	VIM-2 inhibitor	Calb FLC	IMP-1 inh-1	PHOSPHO1 inh	IMP-1 inh-2	VIM-2 FRET ctr	TEM-1 inh	VIM-2 inh conf
CCSc1ccc2nnc(-c3cccs3)n2n1	-1	11	17*	-23	-2	0	-3	-3	-8	28*
CN1CCN(c2ccc(NC(=O)c3sc4ccccc4c3Cl)cc2)CC1	1	6	22*	-21	0	16	-2	-6	-4	51*
Oc1ccc(-c2n[nH]c(=S)n2-c2ccc3c(c2)OCCO3)c(O)c1	6	6	17*	-4	-5	7	-2	36*	-8	19*
NS(=O)(=O)c1ccc(NC2=CC(=O)C(=O)c3ccccc32)cc1	23	19	1	42	-1	15	/	/	/	/
Cn1c(=O)c2c(nc(N3CCCCC3)n2CCNC2=NCCC2)n(C)c1=O	13	-21	20*	6	0	22	-3	2	-6	36*
CN1C(=O)[C@@]2(C3=C(CCCC3=O)OC3=C2C(=O)OC2(CCCCC2)C3)c2ccccc21	5	13	/	/	/	/	/	/	/	/
CC(=O)c1ccc2c(c1)c(C#N)c1ccccc1[n+]2[O-]	5	-10	24*	-1	2	40	-2	3	2.7*	28*
COc1ccc(NC(=O)C2Cc3c(-c4ccc(Cl)cc4)ccnc3O2)cc1OC (configuration not stated)	1	-1	/	/	/	/	/	/	/	/
CN1CCN(c2nc3ccccc3nc2C(C#N)S(=O)(=O)c2ccccc2)CC1 (configuration not stated)	3	-5	2	-1	0	37	/	/	/	/
COC(=O)c1ccc2c(c1)NC(=O)c1ccccc1S2	2	6	-2	1	-2	34	/	/	/	/
CCC(C)Nc1nc2ccccc2n2c(C)nnc12 (configuration not stated)	8	-16	5	0	-4	-3	/	/	/	/
COc1ccc(Sc2cccc3c2S(=O)(=O)N([C@H](C)c2ccccc2)C[C@@H](COCc2ccccc2)O3)cc1OC	5	6	/	/	/	/	/	/	/	/
S=c1[nH]nc(C2CC2)n1Cc1ccco1	7	8	25*	10	2	81*	-3	56*	-7	36*
COc1ccccc1NC(=O)N(C)C[C@H]1OCc2cn(nn2)CCCC(=O)N([C@H](C)CO)C[C@@H]1C	14	-20	/	/	/	/	/	/	/	/
COC(=O)CNc1n[nH]c(=S)[nH]c1=O	-12	-3	-1	1	-2	24	/	/	/	/
COc1ccc(-c2nc(C#N)c(NCCCN(C)C)o2)cc1OC	2	15	12*	4	3	0	-2	1	-6	27*
O=C(COc1ccc2c3c(c(=O)oc2c1)CCCC3)NCc1ccncc1	8	5	35*	6	-1	42	-1	2	3.2*	47*
CC(C)=NNc1ncnc2nc[nH]c12	-5	-6	/	/	/	/	/	/	/	/
CC(=O)Nc1ccc(Nc2c3c4c(cccc4n(C)c2=O)C(=O)c2ccccc2-3)cc1	1	0	-1	-1	0	-16	/	/	/	/
COc1ccc(-n2c(=S)[nH]c3ccccc3c2=S)cc1	7	3	14*	-7	-2	28	-3	27*	-5	19*
c1ccc2c(c1)ncn2Cc1nnc2sc(-c3ccncc3)nn12	14	1	-1	-3	-3	51	/	/	/	/
Cc1ccc(-c2n[nH]c(=S)n2-c2ccccc2)cc1	-6	8	13*	29	-3	0	-4	35*	-8	23*
N#C/C(=C(/O)CCl)c1nc2ccccc2[nH]1	-3	-10	50*	52	0	12	-3	-12	-7	36*
O=c1oc2cc(O[C@@H]3OC[C@@H](O)[C@H](O)[C@H]3O)ccc2c2ccccc12	-9	-1	16*	0	-2	51	-2	-3	-5	28*
COc1cccc(-n2c(CCn3nc(C)c([N+](=O)[O-])c3C)n[nH]c2=S)c1	10	-6	14*	1	-3	-29	-3	38*	-4	25*
SMILES	ARFGAP1 inhibitor	ASAP1 GAP inh	VIM-2 inhibitor	Calb FLC	IMP-1 inh-1	PHOSPHO1 inh	IMP-1 inh-2	VIM-2 FRET ctr	TEM-1 inh	VIM-2 inh conf
CCN1CCN(c2cc3c(nn2)Oc2ccccc2N3C)CC1	1	4	13*	23	-4	-3	-3	11	-8	25*
CCOC(=O)c1cnc(-n2nc(C)cc2C)nc1NCc1ccccc1	-8	-8	36*	-13	-4	55	-5	-38	-5	50*
COCCNC(=S)N/N=C(\C)c1ccc(-n2ccnc2)cc1	8	10	67*	9	-2	-55	1	1	0.4*	82*
CCOc1ccc(NC(=O)CN2C(=O)c3cccc4cccc2c34)cc1	1	1	/	/	/	/	/	/	/	/
Nc1nc2c(ncn2[C@@H]2O[C@H](CNC(=O)[C@H](N)Cc3ccccc3)[C@@H](O)[C@H]2O)c(=O)[nH]1	18	10	/	/	/	/	/	/	/	/
Cc1cc(C)n2cc(CSc3nnc(-c4ccccc4)o3)nc2n1	6	2	16*	-2	1	78*	-3	30*	-3	21*
CCCCNC(=O)c1cc2c(=O)n3cccc(C)c3nc2s1	18	-6	21*	15	-4	42	-3	-11	-5	25*
COc1cc(NCC2COc3c(ccc(OC)c3OC)C2=O)c([N+](=O)[O-])cc1OC (configuration not stated)	-11	13	/	/	/	/	/	/	/	/
CC(C)(C)S(=O)N1C[C@H]2CC(=O)C=C2[C@@H]1CCO (some centres not stated)	-1	-16	/	/	/	/	/	/	/	/
O=C(NC1CCCC1)[C@@H]1CCCN1C(=O)[C@H](Cc1cccnc1)NC(=O)N1CCOCC1	10	-6	/	/	/	/	/	/	/	/
Cc1ccc(C(=O)Nc2ccc(N3CCN(C)CC3)cc2)cc1C	5	-3	16*	19	-2	36	-3	1	-6	29*
COc1ccccc1Cc1c(-c2ccc(Cl)cc2)nc2ccc(C)cn12	-3	-5	/	/	/	/	/	/	/	/
O=C(Nc1cccc(-c2cnc3ccccc3n2)c1)c1ccco1	2	0	-1	?	-4	10	/	/	/	/
